From publication PMC12039533 (Journal of Food and Drug Analysis, 2025)

Experiments:
FLT3 = target: T1, FLT3 (Homo sapiens, UniProt P36888); assay: HTRF KinEASE in vitro kinase assay; type: biochemical
T1 sequence (P36888 27-993): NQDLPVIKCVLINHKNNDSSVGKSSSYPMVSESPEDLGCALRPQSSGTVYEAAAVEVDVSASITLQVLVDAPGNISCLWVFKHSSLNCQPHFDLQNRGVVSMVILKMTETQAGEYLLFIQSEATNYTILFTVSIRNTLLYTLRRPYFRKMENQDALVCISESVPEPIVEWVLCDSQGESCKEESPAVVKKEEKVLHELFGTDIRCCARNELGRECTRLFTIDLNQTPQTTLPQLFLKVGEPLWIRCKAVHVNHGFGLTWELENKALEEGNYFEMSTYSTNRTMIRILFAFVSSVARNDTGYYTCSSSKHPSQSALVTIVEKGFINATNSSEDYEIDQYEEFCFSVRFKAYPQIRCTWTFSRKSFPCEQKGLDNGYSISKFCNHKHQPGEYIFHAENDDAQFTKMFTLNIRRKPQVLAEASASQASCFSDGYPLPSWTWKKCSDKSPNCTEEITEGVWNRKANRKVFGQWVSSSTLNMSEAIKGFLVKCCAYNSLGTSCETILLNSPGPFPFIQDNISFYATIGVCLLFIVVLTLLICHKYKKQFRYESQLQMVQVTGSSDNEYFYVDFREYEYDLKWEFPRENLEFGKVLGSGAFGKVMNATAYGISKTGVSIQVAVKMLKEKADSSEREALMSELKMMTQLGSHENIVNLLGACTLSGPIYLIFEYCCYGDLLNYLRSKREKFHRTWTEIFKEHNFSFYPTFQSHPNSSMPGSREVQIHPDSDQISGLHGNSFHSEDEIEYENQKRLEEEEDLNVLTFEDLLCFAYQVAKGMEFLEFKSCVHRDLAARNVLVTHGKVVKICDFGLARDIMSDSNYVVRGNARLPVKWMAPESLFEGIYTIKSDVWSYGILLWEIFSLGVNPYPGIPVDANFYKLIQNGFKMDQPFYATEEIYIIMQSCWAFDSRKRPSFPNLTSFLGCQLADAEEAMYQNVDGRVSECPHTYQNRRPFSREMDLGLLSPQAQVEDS

SRPK1 = SRPK1 (Homo sapiens, UniProt Q96SB4); assay: HTRF KinEASE in vitro kinase assay; type: biochemical
Chain of SRPK1 (Q96SB4 whole entry): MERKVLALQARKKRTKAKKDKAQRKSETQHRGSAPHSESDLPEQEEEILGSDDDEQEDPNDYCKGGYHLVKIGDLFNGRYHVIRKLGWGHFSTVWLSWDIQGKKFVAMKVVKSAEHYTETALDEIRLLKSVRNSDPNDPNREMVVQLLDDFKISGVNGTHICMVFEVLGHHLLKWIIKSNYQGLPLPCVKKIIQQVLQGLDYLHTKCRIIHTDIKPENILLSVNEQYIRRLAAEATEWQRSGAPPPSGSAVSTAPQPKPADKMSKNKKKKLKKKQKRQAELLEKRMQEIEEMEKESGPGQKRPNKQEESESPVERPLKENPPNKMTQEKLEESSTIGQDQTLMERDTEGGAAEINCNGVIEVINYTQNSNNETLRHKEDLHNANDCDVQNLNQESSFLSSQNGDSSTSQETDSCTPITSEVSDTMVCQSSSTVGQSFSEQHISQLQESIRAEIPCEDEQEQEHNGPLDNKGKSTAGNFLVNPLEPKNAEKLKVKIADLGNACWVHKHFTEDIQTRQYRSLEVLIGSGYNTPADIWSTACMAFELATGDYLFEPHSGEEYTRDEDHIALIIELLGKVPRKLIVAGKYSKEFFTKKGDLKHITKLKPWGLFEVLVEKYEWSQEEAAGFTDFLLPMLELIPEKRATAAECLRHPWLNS
Procedure, shortened: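 Kinase activity was measured with the HTRF KinEASE STK/TK kit, and the TR-FRET signal was read on a multilabel microplate reader. Percent inhibition was calculated from the signal, and the IC50 was derived from these inhibition rates.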

IC50 (FLT3): 1510 ± 440 nM
IC50 (SRPK1): 370 ± 150 nM
Compound: COc1cc(O)c(CC=C(C)C)c(O)c1C(=O)/C=C/c1ccc(O)cc1 [XN, Xanthohumol]
